Compound activity (PubChem)
TAG inh – inhibitors of triacylglycerol accumulation, primary screen, cell-based, uHTS, fluorescence, H9c2; inhibition, % at 12.5 µM; H9c2 cells, Nile Red lipid (TAG) fluorescence; cells loaded with 200 µM oleic acid; actives 0.66% (n = 230,000);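 active = pattern-corrected inhibition of lipid staining of at least 50% with the nuclear-stain viability signal not falling by more than 50%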;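 also: 0% = DMSO wells and 100% = triacsin C control wells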
Jurkat NFkB inh – inhibitors of induced NF-kB luciferase reporter, primary screen, TCR NF-kB activation inhibitor project, cell-based, luminescence, uHTS; actives 0.53% (n = 330,000); Jurkat, PMA/ionomycin-induced NF-kB luciferase reporter; inhibition, % at 4 µM; in the data active = inhibition above about 50%
Lipid droplet – inhibitors of hepatocyte lipid droplet formation, primary screen, imaging, high-throughput imaging, BODIPY stain. AML12 mouse hepatocytes, oleate lipid droplets. AID 1656, 2009. actives 0.4% (n = 240,000). inhibition, % at 6.5 µM;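 active = lipid droplet intensity inhibited by at least 50%, with more than 500 cells counted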
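Assay system: AML12 hepatocytes (mouse) / Also added: 100 µM oleic acid challenge / Times: overnight treatment with compound plus oleate / Detection: high-content imaging of BODIPY-stained droplets and DAPI nuclei / Evaluation: % inhibition of lipid droplet signal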
hiPSC survival – enhancers of single-cell hiPSC survival, primary screen, ATPlite luminescence; 100% = ROCK inhibitor wells, 0% = DMSO; AID 602274, 2012; actives 0.044% (n = 360,000); survival enhancement, % at 20 µM; in the data active = survival enhancement above about 18%;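 also: cells exposed to compounds for 16 hours before the ATP read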
Gli-Sufu block – Gli-Sufu pathway antagonists, primary screen, luciferase luminescence, Sufu-KO-LIGHT cells, uHTS; Sufu-KO-LIGHT fibroblasts, Gli luciferase reporter luminescence; inhibition, % at 5 µM; actives 0.74% (n = 340,000); AID 588413, 2011;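 active = inhibition above about 55%, limit read from the data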;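 also: 0% = DMSO-treated cells and 100% = wells with medium but no cells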
697 NFkB inh – inhibitors of PMA/ionomycin-induced NF-kB reporter, 697 cells, primary screen, B-cell NF-kB inhibitor project, cell-based, luminescence, uHTS | 697 B-cell NF-kB luciferase reporter, 16 h | inhibition, % at 4 µM | actives 0.33% (n = 330,000) | AID 435022, 2010; in the data active = inhibition above about 35%
697 NFkB conf – PMA/ionomycin-induced NF-kB reporter inhibitors, 697 retest, confirmation, B-cell NF-kB inhibitor project, cell-based, luminescence, single concentration. actives 35% (n = 2,000). 697 B-cell NF-kB luciferase, 16 h. inhibition, % at 4 µM. AID 449746, 2010. shares compounds with 697 NFkB inh; in the data active = inhibition mostly above about 28%, no sharp cut-off; inactive = mostly below about 22%
Gli-Sufu confirm – Gli-SUFU pathway antagonists, confirmation, single concentration, luciferase luminescence, Sufu-KO-LIGHT cells; shares compounds with Gli-Sufu block; Gli luciferase reporter; inhibition, % at 5 µM; actives 40% (n = 2,500);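 active = mean inhibition at 5 µM reaching about 45%, limit read from the data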;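 also: plate controls were DMSO-treated cells for no effect and wells lacking cells for full effect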
SufuKO cytotox – cytotoxicity in Sufu-KO-LIGHT cells, confirmation, cytotoxicity control for Gli-SUFU antagonist project, cell-based, ATP luminescence, single concentration; shares compounds with Gli-Sufu block; cytotoxicity, % at 5 µM; actives 32% (n = 2,500); AID 651994, 2013;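 active = mean cytotoxicity at 5 µM above about 25%, limit read from the data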;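 also: cells exposed to compound overnight for roughly 16 to 18 hours; plate controls were DMSO wells with cells for no effect and medium without cells for full effect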
Wnt3a cs – Wnt3a reporter signal inhibition, confirmation, counter-screen for Gli-SUFU antagonist project, Wnt-LIGHT cells, luminescence, single concentration. shares compounds with Gli-Sufu block. Wnt3a-driven luciferase reporter. inhibition, % at 6.25 µM. actives 20% (n = 2,500);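 active = mean inhibition above about 25%, limit read from the data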
An asterisk follows results filed as active; i = inactive; · = not tested or not shown. Rows were chosen to be rich in hits. Some 1.8% of all compounds tested hit in one or more screens of this group.

SMILES	TAG inh	Jurkat NFkB inh	Lipid droplet	hiPSC survival	Gli-Sufu block	697 NFkB inh	697 NFkB conf	others
C=CCOc1nc2c(c(=O)n(C)c(=O)n2C)n1Cc1ccccc1Cl	·	3	-8	1	22	-28	·
COc1cccc(NC(=O)CSc2nnc(-c3cc(C)n(-c4ccccc4)c3C)o2)c1	8	-6	·	-1	53	71*	17	Gli-Sufu confirm=69*;SufuKO cytotox=10;Wnt3a cs=76*
CC(=O)Nc1cc(NC(C)=O)cc(C(=O)OC(C)C(=O)Nc2ccc(S(=O)(=O)N3CCCC3)cc2)c1 (stereo not drawn)	17	8	·	1	-2	24	·
CC[n+]1c(/C=C/N(C)c2ccccc2)oc2ccc(F)cc21	·	17	-12	-2	82*	-28	·	Gli-Sufu confirm=84*;SufuKO cytotox=26*;Wnt3a cs=70*
Cc1ccc(C)c(NC(=O)c2nc(Cl)ccc2Cl)c1	4	-4	-1	0	-22	3	·
CCN1/C(=C\C(=S)Nc2ccccc2)Sc2ccccc21	-64	-15	-2	0	54	-15	·	Gli-Sufu confirm=55*;SufuKO cytotox=13;Wnt3a cs=-27
O=S1(=O)CC(N2CCC(Cc3ccccc3)CC2)CN1C1CCCC1 (stereo not drawn)	·	·	·	0	·	·	·
O=C(Nc1ccccc1)C1CCCN1S(=O)(=O)c1ccc(Br)cc1 (stereo not drawn)	-6	2	17	0	12	-11	·
COc1ccc(C(=O)Nc2cccc(NC(=O)c3ccc(OC)c(OC)c3)n2)cc1OC	16	41	28	-1	-10	39*	47*
O=C(NN1CCOCC1)C12CC3CC(CC(C3)C1)C2	·	-4	7	5	-4	4	·
CC(C)NC(=O)c1ccc2c(=O)n(CC3CCCO3)c(=S)[nH]c2c1 (stereo not drawn)	5	0	8	0	-1	36*	0
COc1ccc2sc(NC(=O)c3ccco3)nc2c1	·	-89	·	-4	-99	-281	-238
CCC(C)N1C(=O)S/C(=C/c2ccc3c(c2)n(C)c(=O)n3C)C1=O (stereo not drawn)	7	-18	1	-1	17	2	·
CC1(C)COCN1C(=O)c1ccc(C#N)cc1	·	-6	21	0	52	6	·	Gli-Sufu confirm=10;SufuKO cytotox=20;Wnt3a cs=2
CCOC(=O)C1CCN(C2=C(NS(=O)(=O)c3ccc(Br)cc3)C(=O)c3ccccc3C2=O)CC1	·	-4	16	0	55	-13	·	Gli-Sufu confirm=20;SufuKO cytotox=15;Wnt3a cs=17
CCn1cc(CN2CCCC(C(=O)Nc3ccc(-c4cscn4)cc3)C2)c(C)n1 (stereo not drawn)	·	0	26	0	13	-7	·
O=S(=O)(c1ccc(F)cc1)N1CCCC(CO)C1 (stereo not drawn)	9	-7	·	-2	52	-24	·	Gli-Sufu confirm=12;SufuKO cytotox=2;Wnt3a cs=-9
O=C(CN1C(=O)S/C(=C\c2ccccc2)C1=O)NNC(=O)c1ccccc1O	·	-20	9	5	4	12	·
Cc1ccccc1CNC(=O)CCNS(=O)(=O)c1ccc(OC(F)(F)F)cc1	-4	-1	·	2	94*	8	·	Gli-Sufu confirm=12;SufuKO cytotox=23;Wnt3a cs=-26
